From ChEMBL document CHEMBL4834405, “Structure-Based Design of High-Affinity Macrocyclic FKBP51 Inhibitors” (J Med Chem, 2021)

Key:
[1] = molecular target: T1, Peptidyl-prolyl cis-trans isomerase FKBP5 (Homo sapiens, UniProt Q13451); assay: (§1) Displacement of fluorescent tracer 5-(3-(4-((1S,5S,6S)-10-(3,5-dichlorophenylsulfonyl)-2-oxo-3-(pyridin-3-ylmethyl)-3,10-diazabicyclo[4.3.1]decan-5-yl)-1H-1,2,3-triazol-1-yl)propylcarbamoyl)-2-(6-(dimethylamino)-3-(dimethyliminio)-3H-xanthen-9-yl)benzoate from recombinant full length C-terminal FLAG-tagged FKBP51 (unknown origin) expressed in Escherichia coli BL21 (DE3) cells incubated for 30 mins by fluorescence polarisation competition binding assay
T1 sequence (Q13451 whole entry): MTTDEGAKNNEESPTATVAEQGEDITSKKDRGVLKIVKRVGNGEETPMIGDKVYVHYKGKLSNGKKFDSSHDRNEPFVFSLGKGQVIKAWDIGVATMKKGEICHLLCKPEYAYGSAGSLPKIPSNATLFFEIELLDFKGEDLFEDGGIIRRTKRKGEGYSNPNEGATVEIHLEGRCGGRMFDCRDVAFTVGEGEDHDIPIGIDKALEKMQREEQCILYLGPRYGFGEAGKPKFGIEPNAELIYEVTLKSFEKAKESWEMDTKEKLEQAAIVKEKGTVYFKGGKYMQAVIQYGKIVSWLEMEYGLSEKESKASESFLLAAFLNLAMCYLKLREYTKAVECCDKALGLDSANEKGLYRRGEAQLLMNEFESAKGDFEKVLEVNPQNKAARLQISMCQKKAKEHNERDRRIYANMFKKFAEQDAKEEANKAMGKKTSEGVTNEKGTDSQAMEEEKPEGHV

[2] = molecular target: T2, Peptidyl-prolyl cis-trans isomerase FKBP4 (Homo sapiens, UniProt Q02790); assay: as §1, with “FKBP52” for “FKBP51”
T2 sequence (Q02790 whole entry): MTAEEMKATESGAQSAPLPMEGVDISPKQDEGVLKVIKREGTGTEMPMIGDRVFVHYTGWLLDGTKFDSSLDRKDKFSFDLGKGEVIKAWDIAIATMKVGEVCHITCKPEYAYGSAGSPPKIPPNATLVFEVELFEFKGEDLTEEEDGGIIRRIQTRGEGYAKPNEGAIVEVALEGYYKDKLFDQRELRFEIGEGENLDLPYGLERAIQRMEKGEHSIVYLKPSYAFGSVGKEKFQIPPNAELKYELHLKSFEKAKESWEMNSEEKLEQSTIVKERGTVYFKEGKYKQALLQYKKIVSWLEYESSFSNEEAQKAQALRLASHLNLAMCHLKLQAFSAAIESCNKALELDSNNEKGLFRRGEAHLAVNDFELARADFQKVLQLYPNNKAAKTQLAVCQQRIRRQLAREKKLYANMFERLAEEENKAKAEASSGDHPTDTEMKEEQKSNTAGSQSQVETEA
Method in brief: (§2)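 Competitive FP in 150 mM NaCl, 20 mM HEPES pH 8.0, 0.002% Triton X-100. Ligand 1:1 serially diluted in DMSO and premixed with fluorescent tracer, tracer working solution 11.9 nM (FKBP12.6, 51FK1, 52FK1) or 5.95 nM (FKBP12) before final 10-fold dilution into protein. 30 min at room temperature, read at ex/em 535/590 nm. Weighted SD from at least two independent runs.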

[3] = (§3) Selectivity ratio of Kd for displacement of fluorescent tracer 5-(3-(4-((1S,5S,6S)-10-(3,5-dichlorophenylsulfonyl)-2-oxo-3-(pyridin-3-ylmethyl)-3,10-diazabicyclo[4.3.1]decan-5-yl)-1H-1,2,3-triazol-1-yl)propylcarbamoyl)-2-(6-(dimethylamino)-3-(dimethyliminio)-3H-xanthen-9-yl)benzoate from recombinant full length C-terminal FLAG-tagged FKBP52 (unknown origin) to Kd for displacement of fluorescent tracer 5-(3-(4-((1S,5S,6S)-10-(3,5-dichlorophenylsulfonyl)-2-oxo-3-(pyridin-3-ylmethyl)-3,10-diazabicyclo[4.3.1]decan-5-yl)-1H-1,2,3-triazol-1-yl)propylcarbamoyl)-2-(6-(dimethylamino)-3-(dimethyliminio)-3H-xanthen-9-yl)benzoate from recombinant full length C-terminal FLAG-tagged FKBP51 (unknown origin)
[4] = molecular target: Peptidyl-prolyl cis-trans isomerase FKBP1A (Homo sapiens, UniProt P62942); assay: as §1, with “FKBP12” for “FKBP51”, “([…])” for “(DE3)”; method in brief: as §2
Peptidyl-prolyl cis-trans isomerase FKBP1A, sequence (P62942 whole entry): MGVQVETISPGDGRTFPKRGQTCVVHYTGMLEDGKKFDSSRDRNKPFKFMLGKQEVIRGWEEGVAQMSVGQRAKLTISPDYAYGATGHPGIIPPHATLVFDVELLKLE

[5] = as §3, with “FJBP12” for “FKBP52 (unknown origin)”
[6] = molecular target: Peptidyl-prolyl cis-trans isomerase FKBP1B (Homo sapiens, UniProt P68106); assay: as §1, with “FKBP12.6” for “FKBP51”, “competition” for “competition binding”; method in brief: as §2
Peptidyl-prolyl cis-trans isomerase FKBP1B, sequence (P68106 whole entry): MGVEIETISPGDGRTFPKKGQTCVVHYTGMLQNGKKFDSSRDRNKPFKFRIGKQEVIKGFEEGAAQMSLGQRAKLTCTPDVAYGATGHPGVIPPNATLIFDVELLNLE

[7] = as §3, with “FKBP12.6” for “FKBP52”
[8] = molecular target: T1, Peptidyl-prolyl cis-trans isomerase FKBP5; assay: Binding affinity to FKBP51 FK1 domain (unknown origin) assessed as dissociation constant at 25 degreeC by isothermal titration calorimetric analysis
Method in brief: (§4)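 FKBP51 FK1 domain, ITC at 25 °C in 20 mM HEPES pH 8.0, 20 mM NaCl. Standard setup: 10 μM protein in cell with 0.5% DMSO, 100 μM ligand in syringe. Reverse setup for poorly soluble ligand: 10 μM ligand in cell with 5% DMSO, 100 μM protein in syringe. 18 × 2 μL injections, one-site binding fit, triplicates, weighted SD that includes fit errors.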

[9] = molecular target: T3, Peptidyl-prolyl cis-trans isomerase FKBP5 (Homo sapiens) (UniProt Q13451); assay: Binding affinity to FKBP51 FK1 domain (unknown origin) assessed as gibbs free energy change by isothermal titration calorimetric analysis; method in brief: as §4
T3 sequence (whole entry): T1 sequence (Q13451 whole entry)

[10] = molecular target: T3, Peptidyl-prolyl cis-trans isomerase FKBP5 (Homo sapiens); assay: Binding affinity to FKBP51 FK1 domain (unknown origin) assessed as change in enthalpy by isothermal titration calorimetric analysis; method in brief: as §4

SMILES	Kd [1] [nM]	Kd [2] [nM]	Selectivity ratio [3]	Kd [4] [nM]	Selectivity ratio [5]	Kd [6] [nM]	Selectivity ratio [7]	Kd [8] [nM]	deltaG [9] [kcal/mol]	deltaH [10] [kcal/mol]
COc1ccc(CC[C@H]2OC(=O)[C@@H]3CCCCN3C(=O)[C@@H](C3CCCCC3)c3cc(OC)c(OC)c(c3)OC[C@@H](O)[C@H](O)COc3cccc2c3)cc1OC	5	513	103	22	4.4	9	1.8	6.9	-11.1	-11.3
COc1ccc(CC[C@H]2OC(=O)[C@@H]3CCCCN3C(=O)[C@@H](C3CCCCC3)c3cc(OC)c(OC)c(c3)OCCCOCCCCOc3cccc2c3)cc1OC	103	> 10000	> 97	354	3.4	227	2.2	–	–	–
COc1ccc(CC[C@H]2OC(=O)[C@@H]3CCCCN3C(=O)[C@@H](C3CCCCC3)c3cc(OC)c(OC)c(c3)OCCCC(=O)COc3cccc2c3)cc1OC	28	4100	146	66	2.4	43	1.5	–	–	–
COc1ccc(CC[C@H]2OC(=O)[C@@H]3CCCCN3C(=O)[C@@H](C3CCCCC3)c3cc(OC)c(OC)c(c3)OCCCCOc3cccc2c3)cc1OC	29	4460	154	113	3.8	62	2.1	–	–	–
COc1ccc(CC[C@H]2OC(=O)[C@@H]3CCCCN3C(=O)[C@@H](C3CCCCC3)c3cc(OC)c(c(OC)c3)OC/C=C\COc3cccc2c3)cc1OC	67	> 10000	> 149	815	12.2	658	9.8	–	–	–
COc1ccc(CC[C@H]2OC(=O)[C@@H]3CCCCN3C(=O)[C@@H](C3CCCCC3)c3cc(OC)c(c(OC)c3)OCCCOc3cccc2c3)cc1OC	70	> 10000	> 142	744	10.6	446	6.3	–	–	–
COc1ccc(CC[C@@H](OC(=O)[C@@H]2CCCCN2C(=O)[C@H](c2cc(OC)c(OC)c(OC)c2)C2CCCCC2)c2cccc(OCC(=O)O)c2)cc1OC	–	–	–	–	–	–	–	9.8	-10.9	-11.2

More lines, now with the values ahead:

Kd [1] [nM]	Kd [2] [nM]	Selectivity ratio [3]	Kd [4] [nM]	Selectivity ratio [5]	Kd [6] [nM]	Selectivity ratio [7]	Kd [8] [nM]	deltaG [9] [kcal/mol]	deltaH [10] [kcal/mol]	SMILES
8	1400	175	38	4.8	20	2.5	–	–	–	COc1ccc(CC[C@H]2OC(=O)[C@@H]3CCCCN3C(=O)[C@@H](C3CCCCC3)c3cc(OC)c(OC)c(c3)OCCC(=O)CCOc3cccc2c3)cc1OC
84	> 10000	> 119	595	7	335	3.9	–	–	–	COc1ccc(CC[C@H]2OC(=O)[C@@H]3CCCCN3C(=O)[C@@H](C3CCCCC3)c3cc(OC)c(c(OC)c3)OCCCOC/C=C/COc3cccc2c3)cc1OC
71	> 10000	> 141	139	2	116	1.6	–	–	–	COc1ccc(CC[C@H]2OC(=O)[C@@H]3CCCCN3C(=O)[C@@H](C3CCCCC3)c3cc(OC)c(OC)c(c3)OCC/C=C\COc3cccc2c3)cc1OC
12	795	66.2	79	6.5	85	7	–	–	–	COc1ccc(CC[C@H]2OC(=O)[C@@H]3CCCCN3C(=O)[C@@H](C3CCCCC3)c3cc(OC)c(c(OC)c3)OCC(O)C(O)COc3cccc2c3)cc1OC (mixture of isomers)
28	3880	138	62	2.2	53	1.9	–	–	–	COc1ccc(CC[C@H]2OC(=O)[C@@H]3CCCCN3C(=O)[C@@H](C3CCCCC3)c3cc(OC)c(OC)c(c3)OCCOCC(=O)CCOc3cccc2c3)cc1OC
144	> 10000	> 69	494	3.4	352	2.3	–	–	–	COc1ccc(CC[C@H]2OC(=O)[C@@H]3CCCCN3C(=O)[C@@H](C3CCCCC3)c3cc(OC)c(OC)c(c3)OCCCOC/C=C\COc3cccc2c3)cc1OC
11	4670	425	86	7.8	38	3.4	–	–	–	COc1ccc(CC[C@H]2OC(=O)[C@@H]3CCCCN3C(=O)[C@@H](C3CCCCC3)c3cc(OC)c(c(OC)c3)OCCC(=O)COc3cccc2c3)cc1OC
